Activity calls are given as the source filed them. The calls are words filed in the database; no cut-off is given here.
Tests used:
[1] = Growth inhibition of human MCF7/Topo cells after 24 hrs by MTT assay; format: functional, cell-based
Outline: (§1)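 Cells seeded at 5000/well (Ea.hy926 10,000/well) and exposed for 24 h to dilution series of 100 µM–5 pM, with DMSO as solvent control. MTT (0.5 mg/mL final) for 2 h. Formazan dissolved in SDS/acetic acid/DMSO and read at 570 nm against a 630 nm background. Viability taken relative to DMSO controls; IC50 from dose–response curves, mean of four independent experiments.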

[2] = Growth inhibition of human 518A2 cells after 72 hrs by MTT assay; format: functional, cell-based; conditions: 518A2, 72 h
Outline: (§2)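 5000 cells/well exposed for 72 h to dilution series of 100 µM–5 pM, with DMSO as solvent control. MTT 0.5 mg/mL final for 2 h, absorbance at 570/630 nm. Percentage viable cells taken versus DMSO controls; IC50 from dose–response curves, mean of four independent experiments.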

[3] = Growth inhibition of human 518A2 cells after 24 hrs by MTT assay; format: functional, cell-based; conditions: 518A2, 24 h; outline: as §1
[4] = Growth inhibition of human KB-V1/Vbl cells after 24 hrs by MTT assay; format: functional; outline: as §1
HT-29 [5] = assay: Growth inhibition of combretastatin A-4 resistant human HT-29 cells after 24 hrs by MTT assay; format: functional, cell-based; conditions: HT-29, 24 h; outline: as §1
HT-29 [6] = assay: Growth inhibition of combretastatin A-4 resistant human HT-29 cells after 72 hrs by MTT assay; format: functional, cell-based; conditions: HT-29, 72 h; outline: as §2
EA.hy 926 [7] = assay: Antivascular activity in human EAhy926 cells assessed as disruption of preformed blood vessel lke network at 100 nM after 16 hrs by matrigel based tube formation assay; format: functional, cell-based
Outline: (§3)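 Ea.hy926 cells (100,000/well) were seeded on Matrigel-coated coverslips and allowed 12 h to form vessel-like networks. Test agent (CA-4 100 nM; indoles 250 nM) or DMSO was then added for 16 h, and networks were documented by light microscopy. Viability was checked by 2 h MTT (0.5 mg/mL) relative to DMSO controls.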

[8] = Cytotoxicity against fertilized white leghorn chicken embryos in CAM model assessed as lethality at 5 nmol after 24 hrs relative to control; format: organism-based, Gallus gallus; conditions: in vivo
Outline: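 Day-5 fertilized eggs (37 °C, 50-60% humidity) windowed, with 6 mm silicon rings placed on CAM vessels and incubated a further 24 h. Compound diluted to 500 µM in PBS and pipetted inside the ring (10 µL = 5 nmol); DMSO control. Vessel changes documented by stereomicroscopy at 0, 12 and 24 h.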

HT-29 [9] = assay: Cell cycle arrest in combretastatin A-4 resistant human HT-29 cells assessed as accumulation at G2 phase at 5 uM after 24 hrs by propidium iodide staining-based flow cytometry (reference value: 15.6 +/- 0.1%); format: functional
Outline: (§4)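 HT-29 cells (200,000/well) were treated 24 h with 100 nM indole, 5 μM CA-4 or DMSO. Cells were trypsinized, fixed in 4% formaldehyde (20 min, RT) and permeabilized in 90% ice-cold methanol (30 min). They were immunostained with anti-phospho-histone H3 (Ser10) (5 μg/mL, 37 °C, 1 h) plus an AlexaFluor-488 secondary, then stained with PI/RNase (30 min, 37 °C). Flow cytometry of 10,000 single cells assigned G1/S/G2/M.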

HT-29 [10] = assay: Cell cycle arrest in combretastatin A-4 resistant human HT-29 cells assessed as mitotic cells at 5 uM after 24 hrs by propidium iodide/immunostaining method (reference value: 3.1 to 3.2%); format: functional; outline: as §4
[11] = Growth inhibition of primary chicken fibroblasts after 48 hrs by MTT assay; format: cell-based; conditions: Gallus gallus, Fibroblast
Outline: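 Chicken heart fibroblasts explanted from 10-day-old embryos, seeded at 10,000/well; cardiomyocytes seeded at 20,000/well. Dilution series given for 48 h, DMSO as control. MTT 0.5 mg/mL for 2 h, absorbance at 570/630 nm. Viability versus DMSO controls; IC50 from dose–response curves, mean of three independent experiments.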

EA.hy 926 [12] = assay: Antivascular activity in human EAhy926 cells assessed as induction of retraction of cells to nodes at 100 nM after 16 hrs by light microscopic analysis; format: functional, cell-based; outline: as §3
[13] = Growth inhibition of human HCT116 cells expressing wild type p53 after 72 hrs by MTT assay; format: functional, cell-based; conditions: HCT-116, 72 h
Outline: (§5)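 HCT-116 cells, p53 wild-type or p53-/-, seeded at 5000/well and treated 72 h with dilution series (100 µM–5 pM) or DMSO. MTT 0.5 mg/mL for 2 h, absorbance at 570/630 nm. Viability relative to DMSO controls; IC50 from dose–response curves, mean of three independent experiments ± S.D.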

Sus scrofa = organism: Sus scrofa; assay: Inhibition of porcine brain alpha/beta tubulin polymerization at 5 uM measured every 20 sec by microplate reader analysis
[14] = Growth inhibition of human MCF7/Topo cells after 72 hrs by MTT assay; format: functional, cell-based
Outline: (§6)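 MTT assay: cells seeded at 5000/well (MCF-7/Topo) or 10,000/well (Ea.hy926), then given dilution series (100 µM–5 pM) or DMSO for 72 h. MTT was added at 0.5 mg/mL final for 2 h, formazan dissolved in SDS/acetic acid/DMSO, and absorbance read at 570 nm with 630 nm background. Viability was set relative to DMSO controls, and IC50 taken as the mean of at least three experiments ± S.D.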

HT-29 [15] = assay: Cell cycle arrest in combretastatin A-4 resistant human HT-29 cells assessed as accumulation at G1 phase at 5 uM after 24 hrs by propidium iodide staining-based flow cytometry (reference value: 68.1 +/- 0.3%); format: functional; outline: as §4
[16] = Growth inhibition of human EAhy926 cells after 72 hrs by MTT assay; format: cell-based; conditions: EA.hy 926, 72 h; outline: as §6
HT-29 [17] = assay: Cell cycle arrest in combretastatin A-4 resistant human HT-29 cells assessed as accumulation at S phase at 5 uM after 24 hrs by propidium iodide staining-based flow cytometry (reference value: 13.7 +/- 0.3%); format: functional; outline: as §4
[18] = Cytotoxicity against human EAhy926 cells assessed as cell viability at 100 nM after 16 hrs by MTT assay relative to control; format: cell-based, EA.hy 926; conditions: read-out: Activity
Outline: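 Ea.hy926 cells (100,000/well) seeded on Matrigel-coated coverslips and left 12 h to form networks, then exposed to compound for 16 h. Viability was read by 2 h MTT (0.5 mg/mL) and absorbance of the formazan, expressed relative to DMSO controls.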

[19] = Growth inhibition of p53 null human HCT116 cells after 72 hrs by MTT assay; format: functional, cell-based; conditions: HCT-116, 72 h; outline: as §5
EA.hy 926 [20] = assay: Antivascular activity in human EAhy926 cells assessed as change in cell morphology from stretched to rounded form at 100 nM after 16 hrs by matrigel based tube formation assay; format: functional; outline: as §3
[21] = Cell cycle arrest in human 518A2 cells assessed as accumulation at G1 phase at 200 nM after 24 hrs by propidium iodide staining-based flow cytometry (reference value: 49.5%); format: functional
[22] = Cell cycle arrest in human 518A2 cells assessed as accumulation at subG1 phase at 200 nM after 24 hrs by propidium iodide staining-based flow cytometry (reference value: 3.8%); format: functional
[23] = Cell cycle arrest in human 518A2 cells assessed as accumulation at G2/M phase at 200 nM after 24 hrs by propidium iodide staining-based flow cytometry (reference value: 26.3%); format: functional
[24] = Cell cycle arrest in human 518A2 cells assessed as accumulation at S phase at 200 nM after 24 hrs by propidium iodide staining-based flow cytometry (reference value: 20.4%); format: functional
[25] = Cell cycle arrest in human 518A2 cells assessed as G2/M index ratio at 200 nM after 24 hrs by propidium iodide staining-based flow cytometry relative to control; format: functional
[26] = Cell cycle arrest in human 518A2 cells assessed as apoptotic index ratio at 200 nM after 24 hrs by propidium iodide staining-based flow cytometry relative to control; format: functional

Row | SMILES | IC50 (HT-29 [5]) [nM] | IC50 (HT-29 [6]) [nM] | IC50 [1] [nM] | IC50 [2] [nM] | IC50 [3] [nM] | IC50 [4] [nM] | further results
1 | COc1cc(-c2ncn(C)c2-c2ccc3c(c2)c(Cl)c(Cl)n3C)cc(Br)c1OC | 903 | 223 | 208 | 223 | 292 | 456 | –
2 | COc1ccc(/C=C\c2cc(OC)c(OC)c(OC)c2)cc1O [COMBRETASTATIN A4] | – | > 5000 | – | – | – | – | Activity (EA.hy 926 [7]): Active; mortality at 24 h [8]: 60%; Activity (HT-29 [9]): 18.2%; Activity (HT-29 [10]): 10.2%; IC50 [11]: 5480 nM; Activity (EA.hy 926 [12]): Active; IC50 [13]: 2.6 nM; inhibition (Sus scrofa): Active; IC50 [14]: 154 nM; Activity (HT-29 [15]): 51.4%; IC50 [16]: 11 nM; Activity (HT-29 [17]): 18.6%; viability at 16 h, 0.1 µM [18]: > 90%; IC50 [19]: 3.4 nM; Activity (EA.hy 926 [20]): Active
3 | CCn1cc(Cl)c2cc(-c3c(-c4cc(OC)c(OC)c(OC)c4)ncn3C)ccc21 | 75.8 | 43.4 | 30.2 | 33 | 739 | 33.2 | –

The next lines start with results.

Row | IC50 (HT-29 [5]) [nM] | IC50 (HT-29 [6]) [nM] | SMILES | IC50 [1] [nM] | IC50 [2] [nM] | IC50 [3] [nM] | IC50 [4] [nM] | further results
4 | > 1000 | 793 | CCn1c(Cl)c(Cl)c2cc(-c3c(-c4cc(Br)c(OC)c(OC)c4)ncn3C)ccc21 | 489 | 767 | > 1000 | > 1000 | –
5 | 35.1 | 39.7 | COc1cc(-c2ncn(C)c2-c2ccc3c(c2)c(Cl)cn3C)cc(I)c1OC | 53.3 | 35.7 | 56.7 | 49.8 | –
6 | 482 | 178 | CCn1cc(Cl)c2cc(-c3c(-c4cc(I)c(OC)c(OC)c4)ncn3C)ccc21 | 81.2 | 168 | 211 | 83.2 | –
7 | 246 | 116 | CCn1cc(Cl)c2cc(-c3c(-c4cc(Br)c(OC)c(OC)c4)ncn3C)ccc21 | 91.3 | 82 | 216 | 48.4 | Activity [21]: 39.7%; Activity [22]: 7.8%; Activity [23]: 35.2%; Activity [24]: 17.4%; Ratio [25]: 1.7; Ratio [26]: 5.1
8 | 33.7 | 31.4 | COc1cc(-c2ncn(C)c2-c2ccc3c(c2)c(Cl)cn3C)cc(Cl)c1OC | 26.9 | 32.4 | 174 | 37.9 | –

From ChEMBL document CHEMBL3822382 (Eur J Med Chem, 2016)
